Measured values published in ChEMBL document CHEMBL4041527, “Disulfide Bond-Containing Ajoene Analogues As Novel Quorum Sensing Inhibitors of Pseudomonas aeruginosa” (J Med Chem, 2017).
Activity calls are given as the source filed them. The rule behind the calls is not given here.

What was measured:
[1] = (§1) Inhibition of quorum sensing LasI synthase in Pseudomonas aeruginosa PAO1 harboring reporter plasmid lasB-gfp assessed as reduction in lasB expression measured every 15 mins for 12 hrs by GFP-fluorescence assay
Pseudomonas aeruginosa [2] = experiment: Growth inhibition of Pseudomonas aeruginosa PAO1 harboring reporter plasmid lasB-gfp
[3] = target: T1, HTH-type quorum-sensing regulator RhlR (Pseudomonas aeruginosa (strain ATCC 15692 / PAO1 / 1C / PRS 101 / LMG12228), UniProt P54292); experiment: Inhibition of quorum sensing regulator protein RhlR in Pseudomonas aeruginosa PAO1 harboring reporter plasmid rhlA-gfp assessed as reduction in rhlA expression measured every 15 mins for 12 hrs by GFP-fluorescence assay
T1 sequence (P54292 whole entry): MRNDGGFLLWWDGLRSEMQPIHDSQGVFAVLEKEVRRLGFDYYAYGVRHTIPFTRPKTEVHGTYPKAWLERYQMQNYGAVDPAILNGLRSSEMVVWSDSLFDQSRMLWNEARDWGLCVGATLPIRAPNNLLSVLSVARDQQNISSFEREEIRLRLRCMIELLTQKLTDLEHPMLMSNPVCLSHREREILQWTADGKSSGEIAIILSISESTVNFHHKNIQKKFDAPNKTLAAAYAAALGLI

[4] = system: Pseudomonas aeruginosa PAO1; experiment: as §1
RAW264.7 [5] = experiment: Cytotoxicity against mouse RAW264.7 cells at 100 uM measured after 16 hrs by Alamar blue assay; assay type: cell-based; conditions: raw264.7, 16 h
Summary of the method: (§2)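 RAW264.7 macrophages in DMEM with 10% FBS, 1 × 10^5 per well, grown 16 h. Cells were washed with PBS and exposed to compound at 0, 0.01, 0.1, 1, 10 or 100 µM for 16 h at 37 °C, 5% CO2. Alamar Blue added, 3 h incubation, OD595 read. Triplicates, mean±s.d., compared with DMSO.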

[6] = target: T2, HTH-type quorum-sensing regulator RhlR (Pseudomonas aeruginosa (strain ATCC 15692 / PAO1 / 1C / PRS 101 / LMG12228)) (UniProt P54292); experiment: Inhibition of quorum sensing regulator protein RhlR in wild-type Pseudomonas aeruginosa PAO1 assessed as reduction in rhamnolipid level at 10 uM after 24 hrs relative to control
T2 sequence (whole entry): T1 sequence (P54292 whole entry)
Summary of the method: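 PAO1 subculture diluted 100-fold into ABTGC (OD600 0.1) with 10 µM compound, ∆lasI∆rhlI as negative control. Grown 24 h at 37 °C, 200 rpm; final OD600 read. Supernatant extracted twice with diethyl ether and rhamnolipid quantified by a modified orcinol method. Student's t test, mean ± SD.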

[7] = Inhibition of quorum sensing regulator protein pqsR in Pseudomonas aeruginosa PAO1 harboring reporter plasmid pqsA-gfp assessed as reduction in pqsA expression measured every 15 mins for 12 hrs by GFP-fluorescence assay
Pseudomonas aeruginosa [8] = experiment: Antibacterial activity against Pseudomonas aeruginosa infected in BALB/c mouse assessed as reduction in bacterial dissemination in spleen at 10 uM measured at 24 hrs post infection; assay type: functional
Summary of the method: (§3)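 Female BALB/c mice, 8 weeks old. A 4 mm silicone tube was incubated 18 h at 37 °C in 0.9% NaCl with P. aeruginosa (OD600 0.1), then inserted into the peritoneal cavity under ketamine/xylazine. At 2 h post-infection, 200 µL of 10 µM compound (EtOH stock diluted in 20% hydroxypropyl-β-cyclodextrin/saline) was injected at the implant site; vehicle for controls. At 24 h, CFU/mL counted from sonicated implants and homogenized spleens on LB; Mann-Whitney U test.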

Pseudomonas aeruginosa [9] = experiment: Effect on GFP fluorescence output signal in Pseudomonas aeruginosa PAO1 at 10 uM measured every 15 mins for 12 hrs; assay type: ADME
Summary of the method: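 PAO1-gfp control strain, handled as the lasB-gfp reporter assay. Overnight LB culture diluted in ABTGC to OD600 0.02 and mixed with compound, final 10 µM, DMSO 0.1% final. Incubated at 37 °C; OD600 and GFP fluorescence (ex 485/em 535 nm) read every 15 min for at least 12 h, in triplicate.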

Pseudomonas aeruginosa [10] = experiment: Antibacterial activity against Pseudomonas aeruginosa in bacterial coated silicone implanted BALB/c mouse assessed as reduction in biofilm formation at 10 uM measured at 24 hrs post infection; assay type: functional; summary of the method: as §3
[11] = system: Pseudomonas aeruginosa PAO1; experiment: Inhibition of quorum sensing LasI synthase in Pseudomonas aeruginosa PAO1 harboring reporter plasmid lasB-gfp at 10 uM in presence of bovine serum albumin measured after 18 hrs by GFP-fluorescence assay
Summary of the method: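 BSA dissolved in ABTGC at 100 mg/mL, then 2-fold serially diluted across rows; compound final 10 µM. PAO1-lasB-gfp, grown overnight in LB, added at OD600 0.02 in ABTGC. GFP/OD read after 18 h at 37 °C.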

[12] = system: Pseudomonas aeruginosa PAO1; experiment: Inhibition of quorum sensing LasI synthase in wild-type Pseudomonas aeruginosa PAO1 assessed as reduction in elastase production at 10 uM incubated for 24 hrs measured every 10 mins for 3 hrs by BODIPY fluorophore-labelled DQ elastin conjugate based fluorescence assay
Summary of the method: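 PAO1 wild type, with ∆lasI∆rhlI as negative control, diluted to OD600 0.01 in 5 mL ABTGC with 10 µM compound. Grown 24 h at 37 °C, 200 rpm. Cleared supernatant assayed with BODIPY FL-labelled DQ elastin; fluorescence (ex 490/em 520 nm) read every 10 min for 3 h. Student's t test, mean ± SD.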

[13] = target: T2, HTH-type quorum-sensing regulator RhlR (Pseudomonas aeruginosa (strain ATCC 15692 / PAO1 / 1C / PRS 101 / LMG12228)); experiment: Inhibition of quorum sensing regulator protein RhlR in wild-type Pseudomonas aeruginosa PAO1 assessed as reduction in pyocyanin level at 10 uM after 48 hrs
Summary of the method: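 PAO1 wild type, with ∆lasI∆rhlI as negative control, standardized to OD600 0.1 and diluted 100-fold into 25 mL King's medium with 10 µM compound. Grown 48 h at 37 °C, 200 rpm; final OD600 read. Pyocyanin extracted from supernatant with chloroform then 0.2 M HCl; absorbance read on the aqueous layer. Student's t test.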

RAW264.7 [14] = experiment: Cytotoxicity against mouse RAW264.7 cells at 0.01 to 10 uM measured after 16 hrs by Alamar blue assay; assay type: cell-based; conditions: raw264.7, 16 h; summary of the method: as §2
[15] = system: Pseudomonas aeruginosa PAO1; experiment: Inhibition of quorum sensing LasI synthase in Pseudomonas aeruginosa PAO1 harboring reporter plasmid lasB-gfp assessed as reduction in lasB expression at 10 uM measured every 15 mins for 12 hrs by GFP-fluorescence assay

SMILES | IC50 [1] | growth inhibition (GI) (Pseudomonas aeruginosa [2]) | also measured
c1ccc2sc(SSC3CCCCC3)nc2c1 | 6000 nM | Non-Toxic | 
CCOc1ccc2nc(SSc3ccc(Cl)cc3)sc2c1 | 720 nM | Non-Toxic | 
C=CCSSc1nc2ccc(C(F)(F)F)cc2s1 | 1350 nM | Non-Toxic | 
Cc1ccc2nc(SSc3nc4ccc(C)cc4s3)sc2c1 | 16900 nM | Non-Toxic | 
FC(F)(F)c1ccc2nc(SSc3ccc(Cl)cc3)sc2c1 | 580 nM | Non-Toxic | 
C=CCSS/C=C/C[S+]([O-])CC=C (configuration not stated) [AJOENE] | 15000 nM | Non-Toxic | IC50 [3]: 50000 nM
c1ccc2sc(SSc3nc4ccccc4s3)nc2c1 [BENZOTHIAZYL DISULFIDE] | 14500 nM | Non-Toxic | 
O=C(NS(=O)(=O)c1ccccc1)c1ccccc1 | 36200 nM |  | inhibition [4]: Dose-dependent effect
C=CCSSc1nc2ccccc2s1 | 980 nM | Non-Toxic | Activity (RAW264.7 [5]): Toxic; IC50 [3]: 2030 nM; inhibition [6]: 50%; inhibition [4]: Dose-dependent effect; IC50 [7]: 330 nM; Activity (Pseudomonas aeruginosa [8]): Active; Activity (Pseudomonas aeruginosa [9]): Non-Toxic; Activity (Pseudomonas aeruginosa [10]): Active; inhibition [11]: Active; inhibition [12]: Active; inhibition [13]: Active; Activity (RAW264.7 [14]): Non-Toxic
C=CCSSc1nc2ccc(OCC)cc2s1 | 3580 nM | Non-Toxic | 
C=CCCSc1nc2ccccc2s1 |  | Non-Toxic | inhibition [4]: inactive
CCCSSc1nc2ccccc2s1 | 2200 nM | Non-Toxic | 
c1ccc(SSc2nc3ccccc3s2)cc1 | 1340 nM | Non-Toxic | 
C=CCSSCc1ccccc1 | 20900 nM | Non-Toxic | 
C=CCSSc1nc2cc(OC)ccc2o1 | 3450 nM | Non-Toxic | 
Cc1ccc2nc(SSc3ccc(Cl)cc3)sc2c1 | 680 nM | Non-Toxic | 

SMILES | IC50 [1] | growth inhibition (GI) (Pseudomonas aeruginosa [2]) | also measured
C=CCSSc1nc2ccc(Cl)cc2o1 | 4080 nM | Non-Toxic | 
COc1ccc(SSc2nc3ccccc3s2)cc1 | 1660 nM | Non-Toxic | 
C=CCSSc1nnc(N)s1 | 2280 nM | Non-Toxic | inhibition [4]: Dose-dependent effect
Clc1ccc(SSc2nc3ccc(Cl)cc3s2)cc1 | 3250 nM | Non-Toxic | 
C[S+]([O-])CCCN=C=S (configuration not stated) | 31000 nM | Non-Toxic | 
CCOC(=S)SCC#N | 2140 nM |  | inhibition [4]: Dose-dependent effect
C=CCSSc1nnnn1-c1ccccc1 |  | Non-Toxic | inhibition [15]: inactive
C=CCSSc1nc2ccc(Cl)cc2s1 | 780 nM | Non-Toxic | 
FC(F)(F)c1ccc2nc(SSc3nc4ccc(C(F)(F)F)cc4s3)sc2c1 | 12100 nM | Non-Toxic | 
C=CCSc1nc2ccccc2s1 |  | Non-Toxic | inhibition [4]: inactive
CCCSc1nc2ccccc2s1 |  | Non-Toxic | inhibition [4]: inactive
C=CCSSc1nc2ccc(C)cc2s1 | 1120 nM | Non-Toxic | 
C=CCSSc1ccccc1C(=O)OC |  | Non-Toxic | inhibition [15]: inactive
Clc1ccc(SSc2nc3ccccc3s2)cc1 | 560 nM | Non-Toxic | Activity (RAW264.7 [5]): Toxic; inhibition [6]: 50%; Activity (Pseudomonas aeruginosa [8]): Active; Activity (Pseudomonas aeruginosa [9]): Non-Toxic; Activity (Pseudomonas aeruginosa [10]): Active; inhibition [11]: Active; inhibition [12]: Active; inhibition [13]: Active; Activity (RAW264.7 [14]): Non-Toxic
Clc1ccc(Sc2nc3ccccc3s2)cc1 |  | Non-Toxic | inhibition [4]: inactive
CCOc1ccc2nc(SSc3nc4ccc(OCC)cc4s3)sc2c1 | 45400 nM | Non-Toxic | 
